# Assays:
# [1] = target: Sodium/potassium-transporting ATPase; test: Binding affinity towards Na+,K+ -ATPase isolated from dog kidney.; type: protein-complex assay, Canis lupus familiaris
# In short: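 Displacement of specific [3H]ouabain binding from the Na+,K+-ATPase receptor, enzyme isolated from dog kidney and purified per Jørgensen. Means of two to three separate experiments in duplicate.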
# Cavia porcellus = organism: Cavia porcellus; test: In vitro increase in contractile force of the guine pig atrium.; type: functional, organism-based; details: Cardiac atrium
# In short: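 Left atria from male guinea pigs (300-500 g) in organ baths of bicarbonate salt solution with glucose and sucrose, 95% O2/5% CO2, 32 °C, 500 mg resting tension. Field-stimulated at 1 Hz (1 ms, twice threshold voltage). After 60 min equilibration, cumulative concentrations added, each held until maximal response or arrhythmia. Read-out: maximal increase in contractile force; EC50 from concentration–response curves.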
Structure (SMILES),IC50 [1] [nM],EC50 (Cavia porcellus) [nM]
C[C@@H](C/C=N/OCCN)[C@@]1(C)CCC2C(CC[C@@H]3C[C@@H](O)CC[C@]23C)C1=O (stereo not given in full),100,–
CC[C@@H](C/C=N/OCCN)[C@@]1(C)CCC2C(CC[C@@H]3C[C@@H](O)CC[C@]23C)C1=O (stereo not given in full),40,1500
CC[C@H](C/C=N/OCCN(C)C)[C@@]1(C)CCC2C(CC[C@@H]3C[C@@H](O)CC[C@]23C)C1=O (stereo not given in full),800,–
C[C@]12CC[C@H](O)C[C@H]1CC[C@@H]1[C@@H]2CC[C@]2(C)[C@H](C/C=N/OCCCN)CC[C@]12O,200,–
C[C@]12CC[C@H](O)C[C@H]1CC[C@@H]1[C@@H]2CC[C@]2(C)[C@H](/C=N/OCCN)CC[C@]12O,400,–
C[C@]12CC[C@H](O)C[C@H]1CC[C@@H]1[C@@H]2CC[C@]2(C)[C@H](/C=N/OCCCCN)CC[C@]12O,1000,–
CC[C@@H](/C=N/OCCN(C)C)[C@@]1(C)CCC2C(CC[C@H]3C[C@@H](O)CC[C@]23C)C1=O (stereo not given in full),500,–
C[C@@H](C/C=N/OCCN(C)C)[C@@]1(C)CCC2C(CC[C@@H]3C[C@@H](O)CC[C@]23C)C1=O (stereo not given in full),130,3000
CCC[C@@H](C/C=N/OCCN)[C@@]1(C)CCC2C(CC[C@@H]3C[C@@H](O)CC[C@]23C)C1=O (stereo not given in full),200,5600
C[C@]12CC[C@H](O)C[C@H]1CC[C@@H]1[C@@H]2CC[C@]2(C)[C@H](C/C=N/OCCCCN)CC[C@]12O,800,–
CN(C)CCO/N=C/C[C@@H]1CC[C@]2(O)[C@@H]3CC[C@@H]4C[C@@H](O)CC[C@]4(C)[C@H]3CC[C@]12C,250,–
C[C@]12CC[C@H](O)C[C@H]1CC[C@@H]1[C@@H]2CC[C@]2(C)[C@H](C/C=N/OCCN)CC[C@]12O,50,3500
CC[C@@H](C/C=N/OCCN)[C@@]1(C)CCC2C(CC[C@H]3C[C@@H](O)CC[C@]23C)C1=O (stereo not given in full),160,–
CC[C@@H](C/C=N/OCCN(C)C)[C@@]1(C)CCC2C(CC[C@H]3C[C@@H](O)CC[C@]23C)C1=O (stereo not given in full),250,–
C[C@]12CC[C@H](O)C[C@H]1CC[C@@H]1[C@@H]2CC[C@]2(C)[C@@H](C3=CC(=O)OC3)CC[C@]12O [DIGITOXIGENIN],–,570
CN(C)CCO/N=C/[C@@H]1CC[C@]2(O)[C@@H]3CC[C@@H]4C[C@@H](O)CC[C@]4(C)[C@H]3CC[C@]12C,1600,–
C[C@]12CC[C@H](O)C[C@H]1CC[C@@H]1[C@@H]2CC[C@]2(C)[C@H](/C=N/OCCCN)CC[C@]12O,400,18000
CC[C@H](/C=N/OCCN(C)C)[C@@]1(C)CCC2C(CC[C@@H]3C[C@@H](O)CC[C@]23C)C1=O (stereo not given in full),4000,–
CC[C@@H](C/C=N/OCCN(C)C)[C@@]1(C)CCC2C(CC[C@@H]3C[C@@H](O)CC[C@]23C)C1=O (stereo not given in full),100,2000

# Source: ChEMBL document CHEMBL1134675, “17 alpha-O-(aminoalkyl)oxime derivatives of 3 beta,14 beta-dihydroxy-5 beta-androstane and 3 beta-hydroxy-14-oxoseco-D-5 beta-androstane as inhibitors of Na(+),K(+)-ATPase at the digitalis receptor” (J Med Chem, 2001)
